# Screens as filed in PubChem BioAssay.
# m5-HT2A agonist – mouse HTR2A agonism via beta-arrestin recruitment; CHO-K1 mHTR2A beta-arrestin complementation, luminescence; percent of 30 µM serotonin response; activation, % at 7.6 µM; P35363; 360,000 tested, 0.66% active;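 active = activation above a run cutoff, the mean activation of all tested compounds plus 3 SD, cut at about 14% in these data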
# PP5 primary – inhibitors of human protein phosphatase 5 (PP5); purified PP5c, OMFP substrate fluorescence; inhibition, % at 6.7 µM; 320,000 tested, 0.18% active;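 active = inhibition above the campaign's mean inhibition across all tested compounds plus 3 SD, cut at about 9.5% in these data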
# Target sequence (P53041 whole entry, looked up): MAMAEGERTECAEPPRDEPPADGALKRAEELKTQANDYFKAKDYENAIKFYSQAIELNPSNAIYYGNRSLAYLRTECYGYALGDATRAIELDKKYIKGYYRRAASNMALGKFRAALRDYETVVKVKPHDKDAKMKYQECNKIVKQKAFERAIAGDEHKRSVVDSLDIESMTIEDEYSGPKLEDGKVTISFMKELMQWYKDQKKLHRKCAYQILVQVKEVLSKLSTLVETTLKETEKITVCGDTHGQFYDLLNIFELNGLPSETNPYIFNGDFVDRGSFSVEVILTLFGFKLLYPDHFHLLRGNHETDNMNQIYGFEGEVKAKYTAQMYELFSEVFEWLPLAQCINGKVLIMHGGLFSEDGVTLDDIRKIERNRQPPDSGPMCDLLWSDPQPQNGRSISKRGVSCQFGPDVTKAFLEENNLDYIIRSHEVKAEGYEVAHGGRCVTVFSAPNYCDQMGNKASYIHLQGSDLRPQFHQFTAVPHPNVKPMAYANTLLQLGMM
# GASC-1 inh – human JMJD2C demethylase inhibition. Q9H3R0. GST-JMJD2C(1-420) H3K9me3 demethylation, DELFIA europium. inhibition, % at 2.35 µM. 330,000 tested, 0.069% active;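 active = more than half of a compound's replicate wells show inhibition beyond 50%, single wells judged on their own value; inconclusive = some, but no more than half, of replicates pass 50% inhibition; inactive = no replicate passes 50% inhibition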;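 also: signal counts dimethyl H3K9 product captured on neutravidin plate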
# PP1 counter – counter-screen for PP5 inhibitors: inhibitors of human PP1-alpha. P62136. purified PP1alpha, OMFP fluorescence. 320,000 tested, 0.9% active. inhibition, % at 6.7 µM;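 active = inhibition above the mean inhibition of all tested compounds plus 3 SD, computed separately for each screening campaign, cut at about 15% in these data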
# T cell HTS – T cell immune modulation candidate. 2C CD8+ T cell-vesicle binding, flow cytometry; active compounds read low. response (vesicle binding), % at 7 µM. 330,000 tested, 0.068% active;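 active = response, share of CD8 T cells binding vesicles, and their 90th percentile fluorescence all below set limits, cut at about 80% in these data, passing the limit was not always enough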;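 also: values below 100% mean blocked vesicle binding to the CD8+ T cells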
#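 Read-out – percent CD8+ FL2 mean versus row control · System – murine 2C transgenic CD8+ T lymphocytes · Times – 1.5 h cell–vesicle binding at 37 °C, then 20 min icy labelling · Control set – naked vesicles low, QL9 vesicles with vehicle high · Detection – cytometric PE anti-B7-1 and Alexa647 anti-CD8 signals after 1% paraformaldehyde fixation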
# Numbers stand for hits; . = inactive; ? = inconclusive; / = not tested or not shown. In the library only some 1.7% were active in any assay of this set; here they are far more common.
SMILES,m5-HT2A agonist,PP5 primary,GASC-1 inh,PP1 counter,T cell HTS
Oc1c(Br)cc(Br)cc1/C=N/NC(=S)N[C@H]1CC2C=CC1C2 (some centres not stated),.,.,.,17,.
O=c1cc(O)nc(SC23CC4CC(CC(C4)C2)C3)[nH]1,.,.,.,16,.
CCO[C@@H]1OC(C(=O)NC2CC2)=C[C@H](c2c[nH]c3ccccc23)[C@H]1CCCO,.,.,52,.,.
O=C(N[C@H]1C/C=C\C[C@@H](CC(=O)N(CCO)Cc2ccccc2)C(=O)N2CCC[C@@H]2COC1=O)OCC1c2ccccc2-c2ccccc21,.,/,.,/,0.0
C#CCOCCOCCOCCNc1nc(N2CCN(C(=O)CCCCCCCCCCNC(=O)[C@H](CCCCN)n3cc(C[C@@H](C)CC)nn3)CC2)nc(N2CCN(C(=O)CCCCCCCCCCNC(=O)[C@H](CCCN=C(N)N)n3cc(C[C@@H](C)CC)nn3)CC2)n1,.,.,.,68,.
Cc1cc(SCC(=O)Nc2cccc(S(=O)(=O)N3CCOCC3)c2)nc2ccccc12,.,.,.,.,.
COc1ccc(-c2ccc(CN3C(C(C)C)C(=O)N(Cc4cn(Cc5ccco5)nn4)CCS3(=O)=O)cc2)cc1OC (configuration not stated),.,/,/,/,/
COc1cc([N+](=O)[O-])cc(/C=C2/SC(=S)N(Cc3ccccc3)C2=O)c1O,.,.,.,15,.
O=C1C2CCCN2c2ccc(S(=O)(=O)N3CCOCC3)cc2N1Cc1cccc(C(F)(F)F)c1 (configuration not stated),/,.,.,30,.
COc1cccc(C(=O)Nc2ccc(NC(=O)Cc3ccccc3)cc2)c1,.,.,.,17,.
COC(=O)N1C/C=C\C(c2ccc(OC)cc2)N(Cc2ccc(F)cc2)C(=O)C1 (configuration not stated),.,.,.,.,/
NC(N)=NS(=O)(=O)c1ccc(NC(=S)NC(=O)c2sc3ccccc3c2Cl)cc1,.,.,.,16,.
Cc1cccc(Nc2nc(-c3ccncc3)cs2)c1,.,.,.,.,.
Cc1coc2c(C)c3oc(=O)c(CCC(=O)NCc4ccccn4)c(C)c3cc12,.,.,.,.,.
COc1ccc(CN(CCC(c2ccccc2)c2ccc(OC(C)C)cc2)C(=O)CCl)cc1OC (configuration not stated),.,.,.,.,.
COc1ccc([N+](=O)[O-])cc1NC(=O)COC(=O)C12CC3CC(CC(O)(C3)C1)C2,.,/,/,/,/
Cn1cccc1C(=O)NNC(=O)c1ccccc1Br,.,.,.,.,0.0
CCOC(=O)C1=C(CSc2nc3c(cc2C#N)CN(C)CC3)OC(N)=C(C#N)C1c1ccccc1 (configuration not stated),.,.,.,17,.
Cn1c(=O)cc(OCC(=O)NCCCN2CCN(c3ccccc3F)CC2)c2ccccc21,25,.,.,.,.
CC(=O)Nc1ccc(C(=O)Nc2nc(-c3ccccn3)cs2)cc1,.,.,.,.,.
O=C1N=C(N2CCOCC2)S/C1=C\c1ccc(-c2ccccc2Cl)o1,.,.,.,.,.
O=C(NCCc1c[nH]c2ccccc12)OC1CC2CC1[C@H]1CCCCN1C2=O (some centres not stated),.,/,/,/,/
Cc1ccc2c(=O)n3c(nc2c1)C(Cc1ccccc1)NC(=O)c1cc(Cl)ccc1-3 (configuration not stated),/,/,.,/,0.0
COc1ccc(CN2CCN(C(C)C)C(CCO)C2)cc1Cn1cncn1 (configuration not stated),.,.,.,.,.
CCc1nc2c(OC)cccn2c1N(C)C(=O)c1ccccc1F,.,/,/,/,/
SMILES,m5-HT2A agonist,PP5 primary,GASC-1 inh,PP1 counter,T cell HTS
O=C(NCCc1ccc(F)cc1)c1ccc(NS(=O)(=O)c2ccc3[nH]c(=O)[nH]c3c2)cc1,.,.,.,.,.
CCCCOc1ccc(C(=O)NCC(=O)NNC(=O)C2COc3ccccc3O2)cc1 (configuration not stated),.,.,.,.,.
CCN(CC)C(=O)C1CCCN(c2ccc([N+](=O)[O-])cc2/C=N/NC(=O)c2cccc(Br)c2)C1 (configuration not stated),.,.,.,17,.
Cc1nnsc1NC(=O)OCc1ccc(C(F)(F)F)cc1,.,.,.,17,.
CSc1ccc(C=NNc2ccc(S(=O)(=O)Nc3ccccc3C(=O)O)cc2[N+](=O)[O-])cc1,.,/,103,/,.
Cc1nnc2c(N(C)S(=O)(=O)c3ccccc3)nc3ccccc3n12,.,.,.,.,.
O=C(Cn1cnc2c(NCc3ccccc3)ncnc21)N1CCN(c2ccccn2)CC1,.,/,/,/,/
O=C(C[C@H]1C(=O)N(C2CCCCC2)C[C@@H]1c1ccccc1)Nc1ccc(Br)cc1,.,/,/,/,/
CC1(c2ccc(Cl)cc2Cl)NC(=O)N(CC(=O)NC2CCCCC2)C1=O (configuration not stated),.,.,.,.,.
O=C(CCNC(=O)OCC1c2ccccc2-c2ccccc21)NOCc1ccccc1,.,/,/,/,/
